From the RNAGym collection of RNA variant scans (doi:10.1126/science.aae0568)
This sample holds only a part of the variants without activity.

B1: tRNA (parent)
chain: GUUCCGUUGGCGUAAUGGUAACGCGUCUCCCUCCUAAGGAGAAGACUGCGGGUUCGAGUCCCGUACGGAACG

Variants of: B1
Assay: yeast fitness relative to wild type (ratio to wild type); higher = fitter; tRNA-Arg(CCU), competitive growth, 37 C, YPD
Method in brief: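 Variants of the tRNA-Arg(CCU) gene were chemically synthesised with a 3% per-site mutation rate across 69 sites and placed at the native genomic locus in Saccharomyces cerevisiae. Six parallel replicates of the pooled strains were competed in YPD at 37°C for 24 hours, and gene amplicons from the start and end populations were read by 100-nucleotide paired-end sequencing. Darwinian fitness relative to wild type was derived from changes in genotype frequencies. Genotypes required ≥ 100 starting reads, and estimates < 0.5 were set to 0.5.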

First: GUUCCGUUGGCGUAAUGAUAACGCGUCUCCCUCCUAAGGAGAAGACUGCGGGUUCCAGUCCCGUACGGAACG
Second: GUUCCGUUGGCGUAAUGAUAACGCGUCUCCCUCCUAAGGAGAAGACUGCGGGUUCAAGUCCCGUACGGAACG
The yeast fitness of the first is lower: 0.521 for the first, 0.705 for the second.

Going from GUUCCGUUGGCGUAAUGAUAACGCGUCUCCCUCCUAAGGAGAAGAAUGCGGGUUCGAGUCCCGCACGGAACG to GUUCCGUUGGCGUAAUGAUAACGCGUCUCCCUCCUAAGCAGAAGACUGCGGGUUCGAGUCCCGUACGGAACG, the yeast fitness rises from 0.535 to 0.757.

First: GUUCCGUUGGCGUAAUGAUAACGCGUCUCCCUCUUAAGGAGACGACUGCGGGUUCGAGUCCCGUACGGAACG
Second: GUUCCGUUGGCGUAAUGAUAACGCGUCUCCCUCCUAAGGAGAAGACUGCGGGUUCGAGUCCCAUACGGCACG
The yeast fitness of the first is lower: ≤ 0.5 for the first, 0.827 for the second.

First: GUUCCGUUGGCGUAAUGAUAACGCAUCUCCCUCCUAAGGAGAAGAUUGCGGGUUCGAGUCCCGUACGGAACG
Second: GUUCCGUUGGCGUAAUGAUAACGCGUCUCCCUCCUAAGGAGAAGACUGCGGCUUCGAGUCCCGUACUGUACG
The yeast fitness of the first is higher: 0.508 for the first, ≤ 0.5 for the second.

Going from GUUCCGUUGGCGUAAUGAUAACGCGUCUCCCUCGUAAGGAGAAGACUCUGGGUUCGAGUCCCGUACGGAACG to GUUCCGUUGGCGUAAUGAUAACGCGUCUCCCUCCUAAGGAGAAAACUGCGGGUCCGAAUCCCGUACUGAACG, the yeast fitness falls from 0.698 to ≤ 0.5.

Compared with GUUCCGUUGGCGUAAUGAUAACGCGUCUCCCUCCUAAGGAGAAGACUGCGGGUUCGACUCCCGUACGGAACG, GUUCCGUUGGCGUAAUGAUAACGCGUCUCCCUCCUAAGGAGAAGACUGCGGGUUCGAAUCCCGUACGGAACG is lower in yeast fitness: 0.792 for the first, 0.765 for the second.

First: GUUCCGUUGGCGUAAUGAUAACGCGUCUCCCUCCUAAGGAGAAAACUGCGGGUUCGAGUCCCGUACGAAACG
Second: GUUCCGUUGGCGUAAUGAUAACGCGUCUCCCUCCUAAGGAGAAGACUGCGGGUUCGAGUCCCGUAUGGAACG
The yeast fitness of the first is lower: ≤ 0.5 for the first, 0.736 for the second.

Going from GUUCCGUUGGCGUAAUGAUAACGCGUCUCCCUCCUAAGGAGAAGACUGCGGGUUCGAGUCCCGUAAGGAACG to GUUCCGUUGGCGUAAUGAUAACCCGUCUCGCUCCUUAGGAGAAGACUGCGGGUUCGAGUGCCGUACGGAACG, the yeast fitness falls from 0.516 to ≤ 0.5.

GUUCCGUUGGCGUAAUGAUAACGCGUCUCCCUCCUAAGGAGAAGACUGCGGGUUCGAGUUCCGUGCGGAACG and GUUCCGUUGGCGUAAUGAAAACGCGUGUCCCUCCUAAGCAGAAGACUGCGGGUUCGAGUCCCGUACGGAACG cannot be ordered by yeast fitness: ≤ 0.5 for the first, ≤ 0.5 for the second.

First: GUUCCGUUGGCGUAAUGAUAACGCGUCUCCCUCCUAAGGAGAAGACUGCGGGUUCGAGUCCUGUACGGAACG
Second: GUUCCGUUGGCGUAAUGAUAACGCGUCUCCCUCCUAAGGAGAAGACUGCGGGUUCGAGUCCGGUACGGAACG
The yeast fitness of the first is higher: 0.712 for the first, 0.676 for the second.

GUUCCGUUGGCGUAAUGAUAACCCGUCUUCGUCCUAAGGAGAAGACUGCGGGUUCGAGUCCCGUACGGAACG and GUUCCGUUGGCGUAAUGAUAACGCGUCUCCCUCCUAAGGAGAAGACUGCAGGUUCGAGUCUCGUACGGAACG cannot be ordered by yeast fitness: ≤ 0.5 for the first, ≤ 0.5 for the second.

First: GUUCCGUUGGCGUAAUGAUAACGCGUCUCCCUCCUAAGGAGAAGACUCAGGGAUCAACUCCCGUACGGAACG
Second: GUUCCGUUGGCGUAAUGAUAACGCCUCUCCCUCCUAAGGAGAAGACUGCGGGUUCGAGUCCCGUACGGAACG
The yeast fitness of the first is lower: ≤ 0.5 for the first, 0.746 for the second.

Going from GUUCCGUUGGCGUAAUGAUAACGCGUCUCCCUCCUAAGGAGAAGACUGCGGGUUUCAGUCCCGUACGGAGCG to GUUCCGUUGGCGUAAUGAUAACGCGUCUCCCUUCUAAGGAGAAGACUGCGGGAUAGAGUCCCGUACGGAACG, the yeast fitness rises from ≤ 0.5 to 0.523.

GUUCCGUUGGCGUAAUGAUAACGCGUCUCCCUCCUAAGGAGAAGACUGCGGGUUCGACUCCCGUUCGGAACG and GUUCCGUUGGCGUAAUGAUAACGCGUCUCCCUCCUAAGGAGAAGACUGCGGAUUCGAGUCCCGUCCGGAACG cannot be ordered by yeast fitness: ≤ 0.5 for the first, ≤ 0.5 for the second.

Going from GUUCCGUUGGCGUAAUGAUAACGCGUCUCCCUCCUAAGGAGAAGACUACGGGUUCGAGUCCCGUACGGAACG to GUUCCGUUGGCGUAAUGAUAACGCGUCUCCCUCCUAAGGAGAAAACUGCGGGUUCGAGUCCUGUACGGAACG, the yeast fitness falls from 0.765 to ≤ 0.5.

GUUCCGUUGGCGUAAUGAUAACGCGUCUCCCUCUUAAGGAGACGAGUGCGGGUUCGAGUCCCGUACGGAACG and GUUCCGUUGGCGUAAUGAUAACGCGUCUCCCUCCUAAGGAGAAGACUGCGGGUUCGACUCCCGUACGAAACG cannot be ordered by yeast fitness: ≤ 0.5 for the first, ≤ 0.5 for the second.

GUUCCGUUGGCGUAAUGAUAACGCGUCUCCCUCCUAAGGAGAAGACUGAGGGUUCGAGUCCCAUACGGAACG and GUUCCGUUGGCGUAAUGAUAACGCGUCUCCCUCCUAAGACGAAGACUGCGGGUUCGAGUCCCGUACGGAUCG cannot be ordered by yeast fitness: ≤ 0.5 for the first, ≤ 0.5 for the second.

GUUCCGUUGGCGUAAUGAUAACGCGUCUCCCUCCUAAGGAGAAGACUGCCGGUUCGACUUCCGUAGGGAACG and GUUCCGUUGGCGUAAUGAUAACGCGUCUCCCUCCUAAGGAGAAGAAUGCGCGUUCGAGUUCCGUACGGAACG cannot be ordered by yeast fitness: ≤ 0.5 for the first, ≤ 0.5 for the second.

GUUCCGUUGGCGUAAUGAUAACACGUCUCCCUCCUAAGGAGAAGACUGCGGGUUCGACUCCCGUACGGACCG and GUUCCGUUGGCGUAAUGAUAACGCGUCUCCCUCGUAAGGAGAAGACUGCGGGUCCGAGUCCCGUACGGAACG cannot be ordered by yeast fitness: ≤ 0.5 for the first, ≤ 0.5 for the second.

Compared with GUUCCGUUGGCGUAAUGAUAACACGUCUCCCUACUAAGGAGAAGACUGCGGGUUCGAGUCCCGUCCGGAACG, GUUCCGUUGGCGUAAUGAUAACGCGUCUCCCUCUUAAGGGGAAGACUGCGGGUUCGAGUCCCGUAGGGAACG is lower in yeast fitness: 0.624 for the first, ≤ 0.5 for the second.

Compared with GUUCCGUUGGCGUAAUGAUAACGCGUCUCCCUCCUAAGGAGAAGACUGCGGGUUCGAGUCGCGUACGGAACG, GUUCCGUUGGCGUAAUGAUAACGCGUCUCCCUCCUAAGGAGAAGACUGCGGGUUCGAGUCUCGUACGGAACG is higher in yeast fitness: 0.681 for the first, 0.696 for the second.

GUUCCGUUGGCGUAAUGAUAACGCGUCUCCCUCUUAAGGAGAAGACUGCGGGUUCGAGUCCCGUACAGAACG and GUUCCGUUGGCGUAAUGAUAACGCGUCUCCCUCUUAAGCAGAAGACUGCGGGUUCGAGUCCCGUACGGAACG cannot be ordered by yeast fitness: ≤ 0.5 for the first, ≤ 0.5 for the second.

First: GUUCCGUUGGCGUAAUGAUAACGCGUCUCCCUCAUAAGGAGAAGACCGCGGGUUCGAGUCCCGUACGGAACG
Second: GUUCCGUUGGCGUAAUGAUAACGCGUCUCCCUCCUAAAGAGAAGACUGCGGGUUCGAGUCCCGUACGGAACG
The yeast fitness of the first is lower: ≤ 0.5 for the first, 0.73 for the second.

Compared with GUUCCGUUGGCGUAAUGAAAACGCGUCUCCCUCCUAAGGAGAAGACUGCGGGUUCGAGUCCCGUACGGAACG, GUUCCGUUGGCGUAAUGAUAACGCGUCUCCCUCCUAAGGAGAAGACUGGGGGUUCGAGUGCCGUACGGAACG is lower in yeast fitness: 0.594 for the first, ≤ 0.5 for the second.

GUUCCGUUGGCGUAAUGAUAACGCGUCUCCCUCUUAAGGAGACGACUGCGGGGUCGAGUCCCGUACGGAACG and GUUCCGUUGGCGUAAUGAUAACGCGUCUCCCUCCUAAGGAGAAGAUUGCGGGUUCGAGCACCGUACGAAACG cannot be ordered by yeast fitness: ≤ 0.5 for the first, ≤ 0.5 for the second.

First: GUUCCGUUGGCGUAAUGAUAACGCGUCUCCCUCCUAAGGAGAAGACUGCCGGUUCGAGUCCCGUACGGAACG
Second: GUUCCGUUGGCGUAAUGAUAACGCCUCUCCCUCCUAAGGAGAAGACUGCGGGUUCGAGUCCCGUACGGCACG
The yeast fitness of the first is higher: 0.615 for the first, 0.519 for the second.

GUUCCGUUGGCGUAAUGAUAACGCGUCUCCCUCCUAAGGAGAAGACUGCCGGUUGGAGUCCCGUACGGAACG and GUUCCGUUGGCGUAAUGAUAACGCGUCUCCCUCCUAAGGAGAAGACUGCAGGUUCGAGUCCGGUACGGAACG cannot be ordered by yeast fitness: ≤ 0.5 for the first, ≤ 0.5 for the second.

GUUCCGUUGGCGUAAUGAUAACGCGUCUCCCUCUCAAGGAGAAGACUGCGGGUUCGAGUCCCGUACGGAACG and GUUCCGUUGGCGUAAUGAUAACGCAUCUCCCUCCUAAGGAGAAGAUUGCGGGUUGGAGUCCCGUACGGCACG cannot be ordered by yeast fitness: ≤ 0.5 for the first, ≤ 0.5 for the second.

First: GUUCCGUUGGCGUAAUGAUAACGCGUCUCCCUCCUAAGGACAAGACUGCGGGAUCGAGUCCCGUACGGAACG
Second: GUUCCGUUGGCGUAAUGAUAACGCGUCUCCCUCCUAAGGAGAAGACUGCGGGUUCGAGUCCCGUACGAAACG
The yeast fitness of the first is lower: 0.557 for the first, 0.795 for the second.

Going from GUUCCGUUGGCGUAAUGAUAACGCGUCUCCCUCCUAAGGAGAAGACUGCGGGUUCGAGUCCCGUACGUAACG to GUUCCGUUGGCGUAAUGAUAACGCGUCUCCCUCUUAAGGAGACGACUGCGGGGUCGAGUCCCGUACGCAACG, the yeast fitness falls from 0.711 to ≤ 0.5.

Going from GUUCCGUUGGCGUAAUGAUAACGCGUCUCCCUCAUAAGGAGAAGAUUGCGGGUUCGAGUCCCGUACGGAACG to GUUCCGUUGGCGUAAUGAUAACGCGUCUCCCUCCUAAGGAGAAGACUGCGAGUUCGAGUCCCGUACGGAACG, the yeast fitness falls from 0.692 to 0.625.

First: GUUCCGUUGGCGUAAUGAUAACGCGUCUCCCUCCUAAGGAGAAGAGUGCGGGUUCGAGUCCCGUUCGGAACG
Second: GUUCCGUUGGCGUAAUGAUAACGCGUCUCCCUCCUAAGGAGAAGACUGCGCGUUCGAGUCCCGUUCGGAACG
The yeast fitness of the first is higher: 0.697 for the first, ≤ 0.5 for the second.

GUUCCGUUGGCGUAAUGAUAACGCGUCUCCCUUCUAAGGAGGAGACUGCGGGUUCGAGUGCGGUACGGAACG and GUUCCGUUGGCGUAAUGAUAACGCGUCUCCCUCCUAAGGAAAAGACUGCGGGUUCGAGUCCCGUAGGGAACG cannot be ordered by yeast fitness: ≤ 0.5 for the first, ≤ 0.5 for the second.

First: GUUCCGUUGGCGUAAUGAUAACGCGUCUCCCUCCUAAGGAGAAGACUGCGCGUUCGAGUCCCAUACGGAACG
Second: GUUCCGUUGGCGUAAUGAUAACGCGUCUCCCUCCUAAGGAGAAGACUGCGGAUUGGAGUCCCGUACGGAACG
The yeast fitness of the first is lower: ≤ 0.5 for the first, 0.571 for the second.

First: GUUCCGUUGGCGUAAUGAUAACGCGUCUCCCUCCUAAGGAGAAGACUGAGGGUUCGAGUCCCGUACGGAACG
Second: GUUCCGUUGGCGUAAUGAUAACGCGUCUCCCUCCUAAGGAGAAGACUGGGGGUUCGAGUCCCGUACGGAACG
The yeast fitness of the first is lower: 0.606 for the first, 0.74 for the second.

First: GUUCCGUUGGCGUAAUGAUAACGCGUCUCCCUCAUAAGGAGAAGACUGCGGGUUCGAGUACCGUACGGAACG
Second: GUUCCGUUGGCGUAAUGAUAACGCGUCUCCCUCCUAAGGACAAGACUGCGGGUUCGAGUCCCGUACGGAACG
The yeast fitness of the first is lower: ≤ 0.5 for the first, 0.658 for the second.

GUUCCGUUGGCGUAAUGAUAACGCAUCUCCCUCCUAAAGAGAAGACUGCGGGUUCGGGUCCCGUACGGAACG and GUUCCGUUGGCGUAAUGAUAACGCAUCUCCCUCCUAAGGAGAAGACUGUGGGUUCGAGUCCUGUACGGAACG cannot be ordered by yeast fitness: ≤ 0.5 for the first, ≤ 0.5 for the second.

For GUUCCGUUGGCGUAAUGAUAACGCGUCUCCCUCAUAUGGAGAAGACUGCGGGUUCGAGUCCCGUACGGAACG, the yeast fitness was ≤ 0.5.
